The data set can be described thus: Toxicity liver stage against HepG2, at 10uM. Format: cell-based. Details: test concentration 10 uM, cell line HepG2-A16-CD81EGFP. Conditions: human, HepG2-A16-CD81EGFP cells; read-out: INHIBITION
In short, it runs like this: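 Uninfected HepG2-A16-CD81EGFP cells, 3 × 10^3 per well, 1536-well, plated on prespotted compound at 10 μM final, parasite-free screening media added to match infected plates; puromycin 10 μM positive, DMSO 0.5% negative; run in parallel with 48 h PbLuc assay at 37 °C, 5% CO2; viability by CellTiter-Glo luminescence, normalized to controls.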
For the molecule `COC(=O)N1CCc2ccc(NC(=O)c3cn(C)nn3)cc2C1`, the cytotoxicity at 10 µM was -1.3%.
The value for `CN1CCn2c(-c3cnn(C)c3)cnc2C12CCN(CC1CC1)CC2` was 7.55%.
Take `Cn1cc(CC(=O)N2CCCC(c3cc(C(F)(F)F)[nH]n3)C2)cn1` (stereo unspecified): the cytotoxicity at 10 µM was -7.11%.
Then `CCOCCC(=O)Nc1cccc(Cl)c1C(N)=O`, with -8.59%.
The value for `Cc1ccc(CNCc2c[nH]nc2C(C)(C)C)c(OC2CCOC2)c1` (stereo unspecified) was 13.8%; that for `COc1ccc(SC(C)C(=O)N2CCC(C(N)=O)CC2)cc1` (stereo unspecified) was 2.28%.
Regarding `CN(C(=O)c1ccc(C2CCCO2)s1)C1CCS(=O)(=O)CC1` (stereo unspecified), the cytotoxicity at 10 µM is 1.72%.
The value for `COc1ccc(-c2cccc(-c3ccn(CCCN(C)C)n3)c2)nn1` was -1.01%.
The value for `Cc1nc(C2CCCN(C(=O)CN3CCCC3=O)C2)sc1C` (stereo unspecified) was -6.96%; that for `CN(C)Cc1nc(-n2cnc(C(=O)NC3CCCC3)c2)n2ccccc12` was 7.75%.
The value for `CN(C)C(=O)[C@@H]1C[C@@H]2CCN(C3CCOCC3)C[C@H]2O1` was 7.86%.
Regarding `Cc1ccn(CCNC(=O)C2CCN(S(=O)(=O)c3ccc(F)cc3)C2)n1` (stereo unspecified), the cytotoxicity at 10 µM was -24.5%.
Then `O=C(c1ccc2c(c1)CCCC2)N1CCn2ncnc2C1`, with -4.9%; and `CS(=O)(=O)C1CCN(S(=O)(=O)c2ccc(F)c(F)c2)C1` (stereo unspecified), with -9.52%.
The value for `CN1CCOC(CNC(=O)CCCc2ccccc2)C1` (stereo unspecified) was -0.95%.
With `c1cc(CNCC2OCCc3cn(CC4CC4)nc32)cs1` (stereo unspecified), the cytotoxicity at 10 µM turned out to be 2.61%.
Then `Cc1nc(NC(=O)NC(CS(C)(=O)=O)c2ccccc2)sc1C` (stereo unspecified), with -1.32%; and `CC(=O)N1CC[C@H]2C(=O)N(c3ccsc3)CCO[C@H]2C1`, with 4.47%; and `O=C(c1ccncc1)N1CCN2C[C@H](Oc3cccnc3)C[C@H]2C1`, with 2.83%.
For the molecule `Cc1cs/c(=N/C(=O)c2csc(NCC(C)C)n2)[nH]1`, the cytotoxicity at 10 µM amounted to 22.9%.
In the case of `CS(=O)(=O)N1CCCCC12CCN(C(=O)c1ccccc1)C2` (stereo unspecified), the cytotoxicity at 10 µM was -148%.
The value for `COCCN(CCOC)c1ncc(C#N)cc1Cl` was 2.8%; that for `CN1CCC2(CCN(C(=O)c3cccnc3)C2)C1` (stereo unspecified) was -101%; that for `COC[C@@H]1CCCN1C(=O)c1cc(-c2ccc(OC)cc2)n[nH]1` was 13.2%.
Take `CCc1nn(C)c(Cl)c1CN1C[C@@H](NC(=O)N(C)C)[C@H](C(C)C)C1`: the cytotoxicity at 10 µM is 11.4%.
The value for `CC(C)N(C)CC(=O)N(C)C(c1cccc(F)c1)c1ccccn1` (stereo unspecified) was -6.14%; that for `COc1ccc2c(c1)C1(CCN(Cc3ccoc3)CC1)N(C)CC2` was -8.04%; that for `CCOc1ccc2[nH]c(=O)c(CN3CCC(N4CCCC4)CC3)cc2c1` was -7.83%.
Then `Cc1cnn(C2CCCN(C(=O)c3ccc(-n4cnnn4)cc3)C2)c1` (stereo unspecified), with -4.57%.
In the case of `Cc1noc(CN2Cc3ccccc3CC2c2nnc(C)o2)n1` (stereo unspecified), the cytotoxicity at 10 µM was -4.62%.
Consider `CNC(=O)N1CCC2(CC1)CC[C@@]1(C(=O)NC)CN(S(C)(=O)=O)C[C@@H]21`, for which the cytotoxicity at 10 µM is -3.91%.
The value for `O=C(CCc1cc2n(n1)CCCNC2)NCCCSC1CCCCC1` was -5.52%.
As to `CCc1noc(CN(Cc2cccs2)CC2CCCO2)n1` (stereo unspecified), the cytotoxicity at 10 µM is -8.66%.
Regarding `O=C(NCc1cccs1)[C@]12COC[C@H]1CN(c1ncccn1)C2`, the cytotoxicity at 10 µM worked out at 11.6%.
Then `CCC(C)Nc1ccc(-c2nc(-c3cccc(OC)c3OC)no2)cn1` (stereo unspecified), with 24.8%; and `Cc1cccnc1CC(C)Nc1nc(N)nc2c1CCNC2` (stereo unspecified), with 2.09%.
Then `O=C(NCc1ccco1)c1[nH]nc2c1CS(=O)(=O)CC2`, with 14.8%; and `CCS(=O)(=O)Cc1nnnn1-c1ccccc1`, with 2.7%; and `Cc1ccc(C(=O)N2C[C@H]3CCC[C@@]3(COCc3cccnc3)C2)s1`, with 3.24%.
Then `c1ccc2nc(N3CCCCC3)c(NCc3nnc4n3CCC4)nc2c1`, with 2.48%; and `Cc1nc(N(C)C)nc2c1COCC21CCN(C(=O)NCC(C)C)C1` (stereo unspecified), with 7.63%.
On to `COCCO[C@H]1CCN(Cc2ccsc2)[C@H]1Cc1cccnc1`, for which the cytotoxicity at 10 µM was -2.57%.
Then `CSc1ccc(C(C(=O)O)N2CCCC2)cc1` (stereo unspecified), with 1.16%; and `COc1ccnc(NC(=O)c2cnccn2)c1`, with 7.97%; and `O=C(NCc1csc(Br)c1)c1ccc(=O)[nH]n1`, with 1.66%.
For `O=C(CN1CCCC1c1cccs1)N1CCc2sccc2C1` (stereo unspecified), the cytotoxicity at 10 µM was -17%.
For the molecule `CC(C)c1cnc(CN(C)C2CCN(CCCc3cnn(C)c3)C2)o1` (stereo unspecified), the cytotoxicity at 10 µM is -13.3%.
Then `Cc1nc[nH]c1CN1C[C@H]2CC[C@@H](C1)N(C(=O)CCNS(C)(=O)=O)C2`, with -10.4%; and `CC(C)COc1cncc(NC(CO)c2ccco2)n1` (stereo unspecified), with -5.08%; and `COc1ccc(-c2noc([C@@H]3C[C@@H](O)CN3C3CCCCC3)n2)cc1`, with 3.25%.
Then `NC(=O)C1CN(C(=O)c2ccc(F)cc2)CCN1CCc1ccccc1` (stereo unspecified), with 2.77%.
Then `Cc1ccc(-c2cc(N)c(=O)n(C(C)C(=O)NCC3CCCCC3)n2)s1` (stereo unspecified), with -13.9%; and `Cc1noc(C)c1CN1CC2(CCN(C(=O)c3cccn3C)C2)CC1=O` (stereo unspecified), with 6.53%; and `Cc1cnc(N2CCC3(C2)CN(S(=O)(=O)C2CC2)C3)nc1`, with -106%.
Turning to `Cn1cnc(NC(=O)C2CC(=O)N(c3cccc(F)c3)C2)n1` (stereo unspecified), the cytotoxicity at 10 µM is 4.28%.
The value for `O=C(NCCOc1cccc(Cl)c1)C1CC(=O)N(CC2CC2)C1` (stereo unspecified) was -0.98%; that for `COc1ccc(C)cc1-c1csc(N)c1C#N` was -5.18%; that for `CCNC(=O)NCC(CC)(OC)c1ccccc1` (stereo unspecified) was 2.05%.
The value for `CCN(Cc1cccc(-c2ccncc2)c1)S(C)(=O)=O` was -14%; that for `CO[C@H]1CCN(C(=O)c2ccc3oc(C)cc3c2)C[C@@]12CCCO2` was 25.9%; that for `O=C1CO[C@@H]2CN(Cc3ccncc3)C[C@H]2N1Cc1ccncc1` was -85%.
Then `Cc1ncsc1C(=O)NCCNC(=O)OC(C)(C)C`, with 4.73%; and `Cn1cc(CN2CC[C@@H]3[C@H]2CCC(=O)N3c2ccccc2)cn1`, with 7.42%; and `Cc1cccc(C(C)NCC2CCS(=O)(=O)CC2)c1` (stereo unspecified), with -2.67%.
With `COCCC(=O)N1CCC2(CCCN2Cc2ccccc2)C1` (stereo unspecified), the cytotoxicity at 10 µM was determined as 10.4%.
The value for `Cc1n[nH]c(C)c1C1CCCN1C(=O)NCCSC(C)(C)C` (stereo unspecified) was -11%; that for `c1ccc(CN2CC[C@]3(C[C@@H](Oc4ccccn4)CO3)C2)nc1` was -1.88%; that for `CC(C)=CCN1CC2(CCN(Cc3ncc[nH]3)CC2)CC1=O` was -10.8%.
The value for `CCc1ccc(C(O)CN2CCN(c3cccc(OC)c3)CC2)cc1` (stereo unspecified) was 11.2%.
Then `COCC(=O)N1CCN(S(=O)(=O)c2ccccc2)[C@H]2CS(=O)(=O)C[C@H]21`, with 4.84%; and `CC(c1ccc(-n2cncn2)cc1)N(C)Cc1ccccn1` (stereo unspecified), with 8.86%; and `Cc1cnn(C2(C(=O)O)CCN(c3ccnc4cc(Cl)ccc34)CC2)c1`, with -6.07%.
`O=C(NCCCNc1ccccn1)NCC1CCS(=O)(=O)C1` (stereo unspecified): the cytotoxicity at 10 µM stood at 16%.
Then `CC(C)CNC(=O)CN(CC(=O)NCC(C)C)S(C)(=O)=O`, with -12.2%; and `CCOCCc1nc(-c2cnn3c(C)cc(C)nc23)no1`, with 3.53%; and `CCC(=O)NCc1cc(C2CC2)n(C2CCCC2)n1`, with -4.36%.
For `CN1CC=C(CCN(C)C(=O)CCc2ccccc2)CC1`, the cytotoxicity at 10 µM is -5.84%.
For `Cc1nnc(CCNC(=O)c2coc(CN3CCOCC3)c2)s1`, the cytotoxicity at 10 µM was -9.21%.
Then `Cn1ccc(C(=O)NC2CCC23CCN(C(=O)c2ccncc2)CC3)c1` (stereo unspecified), with -9.84%; and `CN1C(=O)C2(CCCN(C(=O)c3ccc(=O)n(C)n3)C2)c2ccccc21` (stereo unspecified), with 4.65%; and `CCn1c(CN2CCCC2)nnc1C1CCN(Cc2cc(C)no2)CC1`, with 3.6%.
Then `CCOC1COC2(CCN(S(=O)(=O)c3ccc(F)cc3)CC2)C1` (stereo unspecified), with -109%.
The value for `O=C(Cn1nnc(-c2cc3ccccc3o2)n1)N1CCOCC1` was 7.63%; that for `CCC(=O)N1CCc2[nH]cnc2C12CCN(C1CCOCC1)CC2` was -6.47%; that for `Cc1nnc2n1CCN(C(=O)c1ccn(-c3cccc(F)c3)n1)C2` was -144%.
Consider `CN(Cc1cccc(F)c1)C(=O)c1ccncc1Cl`, for which the cytotoxicity at 10 µM is 10.5%.
Then `Cc1cc(-n2nnc(C(=O)O)c2-c2ccncc2)ccc1F`, with 6.31%; and `Cc1nc(CCNC(=O)NC2CCCN(c3ncccn3)C2)cs1` (stereo unspecified), with -129%; and `CCc1nnc(CN(CC)C(=O)CCc2scnc2C)o1`, with 7.22%.
The value for `CCc1noc(C2CCCCN2C(=O)c2ccoc2C)n1` (stereo unspecified) was 12.5%; that for `CN(CC1=CCCN(Cc2cccc(C#N)c2)C1)C(=O)c1ccco1` was -5.15%.
The value for `CCc1ncncc1C(=O)NCCNC(=O)c1ccc(C)c(F)c1` was 7.67%.
In the case of `CC(C)c1cc(CNC(=O)N2CCC(Cc3cnn(C)c3)C2)on1` (stereo unspecified), the cytotoxicity at 10 µM is -10.9%.
Then `O=C(NCCOc1ncc(Cl)cc1Cl)c1ccncc1`, with 7.18%; and `COC(=O)c1ccc(S(=O)(=O)NC2CNC(=O)C2)cc1` (stereo unspecified), with -7.27%.
With `COc1cccc2c(=O)n(C3CCNCC3)cnc12`, the cytotoxicity at 10 µM is -53.4%.
